Measured values pooled from the literature.
Target: Dual specificity mitogen-activated protein kinase kinase 1 (MAP2K1, Homo sapiens, UniProt Q02750)

CN1CC(Oc2cnc(C#N)cc2-c2ccn3nc(NC(=O)C4CC4)cc3c2)C1 — inhibition (enzyme activity, inhibitor; 1 µM): 13%
CCCS(=O)(=O)Nc1ccc(F)c(C(=O)c2c[nH]c3ncc(-c4ccc(Cl)cc4)cc23)c1F — inhibition (enzyme activity, inhibitor; 1 µM): < 10%
O=C(Nc1ccc(Oc2ccc(F)cc2)cc1)N1CCc2ncccc2[C@H]1c1ccc(F)cc1 — remaining binding (cell-free assay, competition with immobilised ligand; 1 µM): 98%
CC(C)(C)C(=O)c1sc(NC2CCCCC2)nc1N — remaining activity (enzyme activity, inhibitor; 10 µM): 94%
Cc1ccc(C(=O)NCc2ccsc2)cc1C#Cc1cn(C(C)C)c2ncnc(N)c12 — activity vs control (enzyme activity, inhibitor; 1 µM): 93%
CSc1cccnc1N1CCN(Cc2nc3ccccc3[nH]2)CC1 — remaining binding (cell-free assay, competition with immobilised ligand; 1 µM): 79%
Cc1ccc(C(=O)Nc2ccc(CN3CCN(C)CC3)c(C(F)(F)F)c2)cc1C#Cc1cnc2cccnn12 — remaining activity (enzyme activity, inhibitor; 23.5 nM): 100%
O=C(CSc1nc2nccnc2c(=O)n1CCc1ccccc1)Nc1nccs1 — inhibition (enzyme activity, inhibitor; 10 µM): -2%
Cc1nccc(COC(=O)N2C[C@@H]3[C@@H](CNC(=O)c4ccc5[nH]nnc5c4)[C@@H]3C2)n1 — remaining binding (cell-free assay, competition with immobilised ligand; 1 µM): 92%
O=C(Nc1cnn(-c2csc(C(=O)NC3COC3)c2)c1)Nc1c(F)cccc1Cl — remaining activity (enzyme activity, inhibitor; 5 µM): 107%
O=C1Nc2ccc(Cl)cc2C1=Cc1cc(Cl)c(O)c(Cl)c1 — remaining signal (cell-free assay; 0.5 µM): 96.8%
CCN(CC)CCNC(=O)c1c(C)[nH]c(/C=C2\C(=O)Nc3ccc(F)cc32)c1C — remaining activity (enzyme activity, inhibitor; 1 µM): 44%
CN(C(=O)c1ccccc1)c1cc(N(C)c2ccc3c(c2)CCc2ccc(C(=O)NCCN4CCOCC4)cc2C3=O)ccc1F — remaining binding (cell-free assay, competition with immobilised ligand; 1 µM): 100%
Nc1ncnc2occ(-c3ccc(NC(=O)Nc4cc(C(F)(F)F)ccc4F)cc3)c12 — remaining signal (cell-free assay, inhibitor; 20 µM): 9.3%
FC(F)(F)Oc1cccc(-c2cnc3ccc(-c4ccncc4)nn23)c1 — activity vs control (enzyme activity, inhibitor, radiometric; 5 µM): 73%
FC(F)c1nc2ccccc2n1-c1nc(N2CCOCC2)nc(N2CCOCC2)n1 — remaining activity (enzyme activity, inhibitor; 10 µM): 83%
CC(C)(O)[C@H]1CC[C@H](Nc2ccc3ncc(-c4cccc(C(F)(F)F)c4)n3n2)CC1 — remaining activity (enzyme activity, inhibitor; 1 µM): 79.5%
CC(C)(C)c1nc2c(s1)c1nc(N)ncc1c1ccc(NS(=O)(=O)c3c(F)cccc3F)c(F)c12 — remaining activity (enzyme activity, inhibitor, radiometric; 1 µM): 79%
CCN(CC)CCNC(=O)c1c(C)[nH]c(/C=C2\C(=O)Nc3ccc(F)cc32)c1C — inhibition (enzyme activity, inhibitor; 10 µM): 76%
CNCc1ccccc1-c1csc([C@H](C)Nc2nc(C)nc3cc(OC)c(OC)cc23)c1 — remaining binding (cell-free assay, competition with immobilised ligand; 1 µM): 100%
Cc1[nH]c(/C=C2\C(=O)Nc3ccc(F)cc32)c(C)c1C(=O)N[C@H]1CCN(C(=O)N(C)C)C1 — remaining activity (enzyme activity, inhibitor; 1 µM): 59%
Cc1cc(NC(=O)c2cccc3cc(-c4cccc5[nH]nc(N)c45)ccc23)ccc1F — activity vs control (enzyme activity, inhibitor; 0.1 µM): 102%
CNCc1ccc(-c2cc(-c3nc(-c4ccc(S(=O)(=O)C(C)C)cc4)cnc3N)on2)cc1 — inhibition (enzyme activity, inhibitor; 0.4 µM): 12%
CN(C)C1CCN(CC#Cc2nn(C3CCCC3)c3nc(NCc4ccccc4)ncc23)C1 (stereo not drawn) — inhibition (enzyme activity, inhibitor, FRET; 10 µM): 13%
CNC(=O)Nc1ccc2c(c1)CC[C@@]21OC(=O)N(CC(=O)N(Cc2ccc(F)cc2)[C@@H](C)C(F)(F)F)C1=O — remaining binding (cell-free assay, competition with immobilised ligand; 1 µM): 85%
COc1cccc(-c2cc(=O)c3ccccc3o2)c1N — remaining signal (cell-free assay; 0.5 µM): 69.1%
CNC(=O)c1cc(Oc2ccc(NC(=O)Nc3ccc(Cl)c(C(F)(F)F)c3)cc2)ccn1 — inhibition (enzyme activity, inhibitor; 10 µM): 2%
O=C(NCc1ncc(C(F)(F)F)cc1Cl)c1ccc2c(c1)C1(CCS(=O)(=O)CC1)[C@H](C1CC1)N2S(=O)(=O)c1ccc(F)cc1 — remaining binding (cell-free assay, competition with immobilised ligand; 1 µM): 98%
C=CC(=O)Nc1cc(Nc2nccc(Nc3cc(Cl)c(F)cc3C(C)(C)O)n2)c(OC)cc1N1CC[C@@H](N(C)C)C1 — inhibition (enzyme activity, inhibitor; 1 µM): 21%
Cc1ccc(Nc2nccc(N(C)c3ccc4c(C)n(C)nc4c3)n2)cc1S(N)(=O)=O — inhibition (enzyme activity, inhibitor; 0.3 µM): -5%
COc1cc2ncnc(Nc3ccc(Oc4ccccc4)cc3C)c2cc1OC — inhibition (enzyme activity, inhibitor; 1 µM): 11%
CC(C)CC(=O)N1CCc2nc(-c3ccc(Br)cc3)nc(N(C)Cc3ccccc3)c2C1 — remaining binding (cell-free assay, competition with immobilised ligand; 0.1 µM): 100%
Cn1cnc(Br)c1C1=CN(c2ncnc3[nH]cnc23)CCS1 — inhibition (enzyme activity, inhibitor, radiometric; 50 nM): 17.1%
Cc1ccc(NC(=O)c2ccc(C)c(C(F)(F)F)c2)cc1C#Cc1nn(C2CCC(O)CC2)c2ncnc(N)c12 (stereo not drawn) — remaining signal (cell-free assay; 10 µM): 34%
Cc1ccc(NC(=O)c2ccc(CN3CCN(C)CC3)cc2)cc1Nc1nc(-c2cccnc2)cs1 — remaining signal (cell-free assay; 0.5 µM): 111%
CCN(CC)c1ccc(C2=NNC(=O)CC2C)cc1[N+](=O)[O-] (stereo not drawn) — remaining activity (enzyme activity, inhibitor; 10 µM): 126%
